Data on six molecules can be found in PMC3751419 (Dalton transactions (Cambridge, England : 2003), 2013).

For data set [1], the system named is metastases of solid tumours. Particulars: cited from earlier work.
Data set [2] relates to amelanotic malignant melanoma cells. The experiment in a line: Dark and light toxicity with a 60 W tungsten lamp, phase contrast images. Type of data set: cell-based, human. The gist of the method: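 ATCC amelanotic melanoma line (from a person) grown at 37 °C, 5% CO2 in high-glucose DMEM with 10% FBS, 0.5% pen-strep, 1% glutamine and 1% non-essential amino acids. 10^5 cells/well seeded; after 24 h, medium swapped for test compound at 5 or 20 µM. After 24 h, cells irradiated 30 min with a 60 W tungsten lamp or kept dark. Phase-contrast images at 10x taken 3 h later. Untreated cells served as control.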

The next data set has as its system fibrosarcoma cells. Conditions: room-light or red-light exposure; cited from earlier work.
Data set [3] has as its system murine embryonic fibroblasts. Particulars: room-light or red-light exposure; cited from earlier work.
Data set [4] is described as follows: Stability in aqueous media by ESR and 51V NMR spectroscopy. The data set is classed as physicochemical. The gist of the method: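 A 50 mM DMSO stock was diluted to 4.0 mM in DI water (pH 7.19) and kept in subdued light at room temperature. ESR spectra were recorded at room temperature immediately and at 24, 48 and 72 h. 51V NMR spectra of the 4.0 mM solutions were taken at 0, 24, 48 and 72 h and at seven days. Control: 4.0 mM NaVO3, pH 7.19.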

In another data set the test system is HFF cells. The data set is described as follows: Dark and light toxicity with a 740 nm LED lamp, phase contrast images. The data set is classed as cell-based, human. Particulars: for light enhancement of cytopathic effect compared to dark toxicity, HFF: 740 nm red light 60 minutes, then 24 hours dark. (In general: Damage to the host cells serves as the signal in cytopathic effect assays.)

Data set [5] deals with platinum-resistant colorectal tumours. Conditions: cited from earlier work.
For the next data set, the system named is A431 carcinoma cells. The experiment in a line: Dark and light toxicity with a 740 nm LED lamp, phase contrast images. Type of data set: cell-based, human.
For data set [6], the system named is cisplatin-resistant ovarian and testicular cancer cell lines. Conditions: cited from earlier work.
[7] abbreviates: 4.0 mM in water, pH 7.19, room temperature, day seven.

Regarding `CS(C)=O.[Cl-].[Cl-].[Cl-].[Cl-].[Ru+3].c1c[nH+]c[nH]1.c1c[nH]cn1` [NAMI-A], in data set [1], the “activity against development and growth of metastases of solid tumours” value was “particularly active”.
For the molecule “sodium diaqua-4,4',4”,4”'tetrasulfophthalocyaninecobaltate(II) [Na4[Co(tspc)(H2O)2]]”, the “apoptosis of melanoma cells, dark” value in data set [2] (5.0 and 20.0 μM, incubated in the dark one day) is “do not show significant apoptosis”. In data set [2] (5 or 20 μM, 60 W tungsten lamp 30 minutes), the “impact on melanoma cells under illumination” value is “no impact”. The cytotoxic activity entry (in the data set on fibrosarcoma cells; in [3]) was “no cytotoxic activity” throughout.
On to [Ru(pbt)2(tpphz)VO(sal-L-tryp)]Cl2, for which, in data set [4] (setting [7]), the “vanadium(V) species by 51V NMR” value is reported as “a weak, broad peak at −543 ppm”. The “light enhancement of cytopathic effect compared to dark toxicity, HFF” value in the data set with HFF cells is recorded as “no effect”.
Consider `[Cl-].[Cl-].[Cl-].[Cl-].[Ru+3].c1ccc2[nH][nH+]cc2c1.c1ccc2[nH]ncc2c1.c1ccc2[nH]ncc2c1` [KP1019], for which the “activity against platinum-resistant colorectal tumours” value in data set [5] was “excellent activity”.
For [Ru(pbt)2(phen2DTT)VO(sal-L-tryp)]Cl2, the “change in intensity of ESR spectra” value in data set [4] (4.0 mM in water, pH 7.19, room temperature, 0, 24, 48, and 72 hours) was “no decrease in intensity”. Further, the “vanadium(V) species by 51V NMR” value was “a weak, broad peak at −543 ppm” in data set [4] (setting [7]) and “absence of any vanadium(V) species” in data set [4] (4.0 mM in water, pH 7.19, room temperature, up to 72 hours). In data set [4] (standing at room temperature, pH 7.19), the “stability in aqueous media (oxidation of vanadium(IV) centre)” value is listed as “considerable stability”. Also, the “changes in cell morphology of A431 cells” value in the data set on A431 carcinoma cells (5 μM, dark and light exposure) was “only slight changes in cell morphology”. For the same molecule, the “cytopathic effect on A431 cells” value with A431 carcinoma cells (20 μM) was “anticancer cytopathic effect”. The “light enhancement of cancer cell death compared to [Ru(pbt)2(tpphz)VO(sal-L-tryp)]Cl2 treated cells” value in the data set with A431 carcinoma cells (740 nm light, A431) was “more pronounced light enhancement of cancer cell death”. Also, the “light enhancement of cytopathic effect compared to dark toxicity, A431” value in the data set with A431 carcinoma cells (740 nm red light 60 minutes, then 24 hours dark) was “light enhanced cytopathic effects”. For the same molecule, the “changes in morphology of HFF cells” value in the data set on HFF cells (5 μM and 20 μM, dark and light exposure) is “only minor changes in morphology”. In addition, the “light enhancement of cytopathic effect compared to dark toxicity, HFF” value in the data set with HFF cells is “no effect”.
As to `Cc1ccnc2c1ccc1c(C)ccnc12.Cc1ccnc2c1ccc1c(C)ccnc12.O=S(=O)([O-])[O-].[O]=[V+2]` [metvan, bis(4,7-dimethyl-1,10-phenanthroline)sulfatooxovanadium(IV)], the “effectiveness against cisplatin-resistant ovarian and testicular cancer cell lines” value in data set [6] is reported as “highly effective”.
